Reference: ChEMBL document CHEMBL1128190, “Inhibition of E-selectin-, ICAM-1-, and VCAM-1-mediated cell adhesion by benzo[b]thiophene-, benzofuran-, indole-, and naphthalene-2-carboxamides: identification of PD 144795 as an antiinflammatory agent” (J Med Chem, 1995)
Each block holds one compound with its values, some of them ahead of it.

Key:
[1] = The compound was tested for inhibitory activity against E-Selectin mediated cell adhesion in Human umbilical endothelial cell culture, by using HUVEC surface expression assay.; type: functional, cell-based
In short: (§1)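 Confluent HUVECs were given compound 30 min before TNF-α (140 U/mL final), then incubated 4 h at 37 °C. Unstimulated background was subtracted and results given as % inhibition versus vehicle. IC50 came from linear regression; average of two assays, each in triplicate.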

[2] = The compound was tested for cell adhesion by measuring the inhibitory concentration against Human umbilical vein endothelial cell (HUVEC) activation, using Na51CrO4 as radioligand.; type: functional, cell-based
[3] = The compound was tested for inhibitory activity against vascular cell adhesion molecule (VCAM)-1 mediated cell adhesion in Human aortic endothelial cell culture, by using HAEC surface expression assay at 50 micro M
[4] = The compound was tested for inhibitory activity against intercellular adhesion molecule (ICAM)-1 mediated cell adhesion in Human aortic endothelial cell culture, by using HAEC surface expression assay at 50 micro M
[5] = The compound was tested for inhibitory activity against intercellular adhesion molecule (ICAM)-1 mediated cell adhesion in Human umbilical endothelial cell culture, by using HUVEC surface expression assay.; type: functional, cell-based
In short: (§2)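 HUVECs were pretreated with compound for 30 min, then stimulated with TNF-α (140 U/mL final) for 4 h at 37 °C. Unstimulated background was subtracted and results given as % inhibition versus vehicle. IC50 came from linear regression; average of two triplicate assays.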

[6] = Inhibitory activity against Human umbilical vein endothelial cell (HUVEC) activation, using Na51CrO4 as radioligand at 100 uM.; type: functional
In short: (§3)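 Confluent second-passage HUVEC monolayers were stimulated with TNF-α (200 U/mL) for 4 h with or without compound at 100 μM, then washed. Fresh human neutrophils labelled with Na⁵¹CrO₄ (5 × 10⁵) were added for 30 min at 37 °C. Non-adherent cells were aspirated and adherent cells lysed in NH₄OH; lysates were γ-counted. Results are % inhibition of TNF-stimulated adherence, triplicate. IC50 came from linear regression at 33.3–1.0 μM.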

[7] = The compound was tested for inhibitory activity against intercellular adhesion molecule (ICAM)-1 mediated cell adhesion in Human aortic endothelial cell culture, by using HAEC surface expression assay at 50 uM; type: functional
In short: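 Confluent human aortic endothelial cells were incubated with TNF-α (250 U/mL) and compound (0.005% DMSO final) for 18 h. Cells were formalin-fixed and probed with anti-ICAM-1 mAb (2 h, 37 °C), then peroxidase anti-mouse IgG (1 h) and colour reagent (15 min). Read-out was OD414.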

[8] = Cell adhesion measured using the inhibitory concentration against Human umbilical vein endothelial cell (HUVEC) activation, with Na51CrO4 as radioligand at 100 uM; type: functional; in short: as §3
[9] = The compound was tested for cell adhesion by measuring the inhibitory concentration against Human umbilical vein endothelial cell (HUVEC) activation, using calcein-AM as radioligand at 33 uM; type: functional
[10] = Inhibitory activity against E-Selectin mediated cell adhesion in Human umbilical endothelial cell culture, by using HUVEC surface expression assay at 50 uM; type: functional
In short: as §1, with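 “°C. Cells were formalin-fixed and surface E-selectin detected by cell ELISA (mouse anti-E-selectin 0.5 μg/mL, peroxidase anti-mouse IgG), with absorbance at 414 nm.” for “°C.”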

Rattus norvegicus [11] = assay: Inhibitory activity against Mycobacterium-induced foot-pad edema(MFE)at 50 mg/kg; type: functional
[12] = Inhibitory activity against intercellular adhesion molecule (ICAM)-1 mediated cell adhesion in Human umbilical endothelial cell culture, by using HUVEC surface expression assay at 50 uM; type: functional
In short: as §2, with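 “°C. After formalin fixation, surface ICAM-1 was measured by cell ELISA (mouse anti-ICAM-1 0.5 μg/mL, peroxidase anti-mouse IgG), with absorbance at 414 nm.” for “°C.”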

[13] = The compound was tested for cell adhesion by measuring the inhibitory concentration against Human umbilical vein endothelial cell (HUVEC) activation, using Na51CrO4 as radioligand at 50 uM; type: functional
[14] = The compound was tested for cell adhesion by measuring the inhibitory concentration against Human umbilical vein endothelial cell (HUVEC) activation, using calcein-AM as radioligand at 100 uM; type: functional
Rattus norvegicus [15] = assay: Inhibitory activity against Mycobacterium-induced foot-pad edema(MFE) at 50 mg/kg; type: functional
[16] = Inhibitory activity against intercellular adhesion molecule (ICAM)-1 mediated cell adhesion in Human umbilical endothelial cell culture, by using HUVEC surface expression assay.; type: functional, cell-based
In short: as §2, with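 “°C. After formalin fixation, surface ICAM-1 was measured by cell ELISA (mouse anti-ICAM-1 0.5 μg/mL, peroxidase anti-mouse IgG), with absorbance at 414 nm.” for “°C.”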

[17] = Inhibitory activity against E-Selectin mediated cell adhesion in Human umbilical endothelial cell culture, by using HUVEC surface expression assay.; type: functional, cell-based
In short: as §1, with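 “°C. Cells were formalin-fixed and surface E-selectin detected by cell ELISA (mouse anti-E-selectin 0.5 μg/mL, peroxidase anti-mouse IgG), with absorbance at 414 nm.” for “°C.”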

[18] = cell adhesion assay; measuring the inhibitory concentration against Human umbilical vein endothelial cell (HUVEC) activation, using Na51CrO4 as radioligand at 100 uM; type: functional; conditions: in the assay text read “calcein-AM” for “Na51CrO4”
[19] = The compound was tested for cell adhesion by measuring the inhibitory concentration against Human umbilical vein endothelial cell (HUVEC) activation using neutrophils labelled with calcein-AM at 100 uM; type: functional
[20] = The compound was tested for cell adhesion by measuring the inhibitory concentration against Human umbilical vein endothelial cell (HUVEC) activation, using Na51CrO4 as radioligand at 100 uM; type: functional; in short: as §3

IC50 [1]: 1.4 µM | IC50 [2]: 15 µM | IC50 [5]: 6.6 µM
Structure (SMILES): CNC(=O)c1sc2ccc(OC)cc2c1OC(C)C
Inhibition [3]: 83% | Inhibition [4]: 85%

Structure (SMILES): COc1ccc2c(c1)c(Oc1ccccc1)c(C(N)=O)[s+]2[O-] (centres undefined)
inhibition at 100 µM [6]: 15%

IC50 [1]: 3.3 µM | IC50 [2]: 6.4 µM | IC50 [5]: 3.5 µM
Structure (SMILES): CC(C)Oc1c(C(N)=O)sc2ccc(O)cc12
inhibition at 50 µM [7]: 91%

Structure (SMILES): CC(C)Sc1c(C(N)=O)sc2ccccc12
inhibition at 100 µM [8]: 34%

Structure (SMILES): CC(C)Oc1c(C(N)=O)oc2ccccc12
inhibition at 100 µM [8]: 20%

Structure (SMILES): COc1ccc2sc(C(N)=O)c(SCCN)c2c1
inhibition at 33 µM [9]: 0%

Structure (SMILES): COc1ccc2sc(C(N)=O)c(SCC(=O)O)c2c1
inhibition at 33 µM [9]: 7%

Structure (SMILES): COc1ccc2c(c1)c(OC(C)C)c(C(=O)NCc1ccccc1)[s+]2[O-] (centres undefined)
inhibition at 100 µM [8]: 15%

Structure (SMILES): COc1ccc2sc(C(=O)Nc3ccccc3)c(OC(C)C)c2c1
inhibition at 100 µM [8]: 12%

Structure (SMILES): COc1ccc2c(c1)c(OC(C)C)c(C(N)=O)[s+]2[O-] (centres undefined) [listing 1 of 2 here]
inhibition at 50 µM [10]: 25% | inhibition in vivo at 50 mg/kg (Rattus norvegicus [11]): 5% | inhibition at 50 µM [12]: 24% | inhibition at 50 µM [13]: 20%

Structure (SMILES): CCNC(=O)c1oc2ccc(OC)cc2c1OC(C)C
inhibition at 100 µM [14]: < 4%

Structure (SMILES): CC(C)Oc1c(C(N)=O)sc2ccc(Cl)cc12
inhibition at 100 µM [8]: 72%

Structure (SMILES): CC(C)Oc1c(C(N)=O)oc2ccc(Cl)cc12
inhibition at 100 µM [8]: 52%

Structure (SMILES): CC(C)OC1=C(C(N)=O)S(=O)(=O)c2ccc(O)cc21
inhibition at 50 µM [13]: < 4%

IC50 [2]: 4 µM | IC50 [16]: 5.7 µM | IC50 [17]: 9.6 µM
Structure (SMILES): COc1ccc2c(c1)c(OC(C)C)c(C(N)=O)[s+]2[O-] (centres undefined) [listing 2 of 2 here]
inhibition in vivo at 50 mg/kg (Rattus norvegicus [15]): 83%

Structure (SMILES): CC(C)Oc1c(C(N)=O)sc2ccccc12
inhibition at 100 µM [8]: 60%

IC50 [2]: 34 µM
Structure (SMILES): COCn1c(C(N)=O)c(OC(C)C)c2cc(OC)ccc21

Structure (SMILES): CCNC(=O)c1ccc2ccc(OC)cc2c1OC(C)C
inhibition at 100 µM [8]: 73%

Structure (SMILES): CC(C)Oc1c(C(N)=O)[s+]([O-])c2ccccc12 (centres undefined)
inhibition at 100 µM [18]: < 4%

Structure (SMILES): COc1ccc2c(OC(C)C)c(C(N)=O)sc2c1
inhibition at 100 µM [8]: 24%

Structure (SMILES): COc1ccc2c(c1)c(OC)c(C(N)=O)[s+]2[O-] (centres undefined)
inhibition at 100 µM [18]: 40%

IC50 [16]: 2.7 µM | IC50 [17]: 5 µM
Structure (SMILES): CC(C)Oc1c(C(N)=O)[s+]([O-])c2ccc(O)cc12 (centres undefined)

Structure (SMILES): COc1ccc2sc(C(N)=O)c(OC)c2c1
inhibition at 100 µM [8]: 60%

Structure (SMILES): COc1ccc2sc(C(N)=O)c(Oc3ccccc3)c2c1
inhibition at 100 µM [8]: 59%

Structure (SMILES): CC(C)Sc1c(C(N)=O)sc2ccc(OCc3ccccc3)cc12
inhibition at 33 µM [9]: 24%

Structure (SMILES): COc1ccc2sc(C(=O)NCCCCC(=O)O)c(OC(C)C)c2c1
inhibition at 100 µM [8]: 9%

Structure (SMILES): COc1ccc2sc(C(=O)Nc3ccccc3C(=O)O)c(OC(C)C)c2c1
inhibition at 100 µM [8]: 35%

Structure (SMILES): COc1ccc2sc(C(=O)NC(C)C)c(OC(C)C)c2c1
inhibition at 100 µM [19]: 26%

Structure (SMILES): COc1ccc2c(c1)c(OC(C)C)c(C(=O)NC(C)C)[s+]2[O-] (centres undefined)
inhibition at 100 µM [20]: 8%

Structure (SMILES): COc1ccc2sc(C(=O)NC(C)C)c(SC(C)C)c2c1
inhibition at 33 µM [9]: 22%
